Reference: ChEMBL document CHEMBL1153346, “Structure-activity study of pentamidine analogues as antiprotozoal agents” (J Med Chem, 2009)
The source made the active and inactive calls. The rule behind the calls is not given here.

Legend:
[1] = test system: Trypanosoma brucei rhodesiense; experiment: Antitrypanosomal activity against Trypanosoma brucei rhodesiense STIB900 trypomastigotes infected in NMRI mouse assessed as mouse survival at 5 mg/kg, ip administered from day 3 to day 6 postinfection; assay type: functional; settings: route intraperitoneal
Method in brief: (§1)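 STIB900 acute mouse model. Dosing was intraperitoneal, daily for four days, in DMSO diluted with water to 10% final DMSO. An infected untreated control group was kept. Tail blood was checked for parasitemia to day 60, and deaths were recorded to give mean survival days. Mice surviving and aparasitemic at day 60 counted as cured.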

[2] = Selectivity index, ratio of IC50 for rat L6 cells to IC50 for Trypanosoma brucei rhodesiense STIB900 trypomastigotes; assay type: toxicity, cell-based; settings: read-out: Ratio IC50
Method in brief: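 Ratio of L6 IC50 to STIB900 IC50. L6 cells: 4000/well in RPMI 1640 with 10% FBS, 70 h at 37 °C. Bloodstream forms: 2000/well in supplemented MEM with 15% horse serum, 70 h at 37 °C. Both read by Alamar blue fluorescence; IC50s from sigmoidal curves, two independent runs in duplicate.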

L6 = experiment: Cytotoxicity against rat L6 cells after 70 hrs by alamar blue assay; assay type: cell-based; settings: L6, 70 h
Method in brief: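 L6 rat myoblasts, 4000 per well, in RPMI 1640 with 2 mM L-glutamine, HEPES, NaHCO₃ and 10% FBS. Exposed to serial dilutions (DMSO ≤1%) for 70 h at 37 °C in humidified 5% CO₂. Resazurin then added for 2-3 h; fluorescence read at ex 536/em 588 nm. IC50 from sigmoidal curves; two independent runs in duplicate.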

[3] = Selectivity index, ratio of IC50 for rat L6 cells to IC50 for chloroquine-resistant Plasmodium falciparum K1; assay type: toxicity, cell-based; settings: read-out: Ratio IC50
Method in brief: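 Ratio of L6 IC50 to K1 IC50. L6 cells: Alamar blue assay after 70 h, 37 °C. K1: [3H]-hypoxanthine incorporation in infected red cells over 48 + 24 h at 37 °C under low O2. IC50s from sigmoidal curves, two independent runs in duplicate.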

Leishmania donovani = experiment: Antiprotozoal activity against Leishmania donovani MHOM/SD/62/1S-CL2D axenic amastigotes after 72 hrs; assay type: functional, organism-based
Method in brief: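 L. donovani axenic amastigotes, adapted from promastigotes and grown in amastigote medium at 37 °C. 6 × 10⁴ parasites per well with 2-fold compound dilutions (DMSO ≤1%), incubated 72 h at 37 °C in humidified 5% CO₂. Growth read by tetrazolium (CellTiter) absorbance at 490 nm. IC50 from a four-parameter dose-response fit. Average of duplicate determinations.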

[4] = test system: Trypanosoma brucei rhodesiense; experiment: Antitrypanosomal activity against Trypanosoma brucei rhodesiense STIB900 trypomastigotes infected in NMRI mouse assessed as mouse survival at 20 mg/kg, ip administered from day 3 to day 6 postinfection; assay type: functional; settings: route intraperitoneal; method in brief: as §1
[5] = Selectivity index, ratio of IC50 for rat L6 cells to IC50 for Leishmania donovani MHOM/SD/62/1S-CL2D axenic amastigotes; assay type: toxicity, cell-based; settings: read-out: Ratio IC50
Method in brief: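 Amastigotes: 6 × 10⁴ parasites/well with 2-fold dilutions, 72 h at 37 °C in 5% CO2. Growth read by tetrazolium CellTiter absorbance at 490 nm; IC50 from a four-parameter dose-response fit.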

Plasmodium falciparum = experiment: Antiprotozoal activity after 48 hrs against chloroquine-resistant Plasmodium falciparum K1 infected erythrocytes by [3H]hypoxanthine uptake; assay type: functional, organism-based
Method in brief: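 Erythrocytic stages in infected human red cells (hematocrit 1.25%, parasitemia 0.3%) in supplemented RPMI 1640 with Albumax II. Serial dilutions incubated at 37 °C in 93% N2/4% CO2/3% O2. [3H]-hypoxanthine (0.5 µCi/well) added at 48 h, then 24 h more. Incorporation counted by scintillation. IC50 from sigmoidal curves; two independent runs in duplicate.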

[6] = test system: Trypanosoma brucei rhodesiense; experiment: Antiprotozoal activity against Trypanosoma brucei rhodesiense STIB900 trypomastigotes after 70 hrs by alamar blue assay; assay type: functional, organism-based
Method in brief: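 Bloodstream forms, 2000 per well, in MEM with Earle's salts plus 0.2 mM 2-mercaptoethanol, 1 mM pyruvate, 0.5 mM hypoxanthine and 15% heat-inactivated horse serum. Exposed to serial dilutions (DMSO ≤1%) for 70 h at 37 °C in 5% CO₂. Resazurin then added for a further 2-6 h. IC50 from sigmoidal curves; two independent runs in duplicate.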

[7] = test system: Trypanosoma brucei rhodesiense; experiment: Antitrypanosomal activity against Trypanosoma brucei rhodesiense STIB900 trypomastigotes infected in NMRI mouse assessed as survival and aparasitemic condition at 20 mg/kg, ip administered from day 3 to day 6 postinfection measured after 60 days postinfection; assay type: functional, organism-based; design: dose 20 mg/kg
Method in brief: (§2)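 STIB900 acute mouse model with 4 mice per group. Compound in DMSO diluted with water to a final 10% DMSO, given intraperitoneally once daily for four days. An infected, untreated control group was included. Tail blood checked for parasitemia until day 60. Mice alive and aparasitemic at day 60 counted as cured; deaths recorded for mean survival time.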

[8] = test system: Trypanosoma brucei rhodesiense; experiment: Antitrypanosomal activity against Trypanosoma brucei rhodesiense STIB900 trypomastigotes infected in NMRI mouse assessed as survival and aparasitemic condition at 5 mg/kg, ip administered from day 3 to day 6 postinfection measured after 60 days postinfection; assay type: functional, organism-based; design: dose 5 mg/kg; method in brief: as §2
[9] = test system: Trypanosoma brucei rhodesiense; experiment: Antitrypanosomal activity against Trypanosoma brucei rhodesiense STIB900 trypomastigotes infected in NMRI mouse assessed as mouse survival at 10 mg/kg, ip administered from day 3 to day 6 postinfection; assay type: functional; settings: route intraperitoneal; method in brief: as §1

Row | SMILES | Survival [1] [days] | selectivity ratio [2] | IC50 (L6) [nM] | selectivity ratio [3] | IC50 (Leishmania donovani) [nM] | Survival [4] [days] | selectivity ratio [5] | IC50 (Plasmodium falciparum) [nM] | IC50 [6] [nM] | Activity [7] | Activity [8] | Survival [9] [days]
1 | Cl.Cl.N=C(N)c1ccc(OCCCCCCOc2ccc(C(=N)N)cc2)cc1 | >44.3 | 292 | 10500 | 700 | 1970 | >51.8 | 5 | 15 | 36 |  |  | 
2 | CNC(=N)c1ccc(OCCCCCOc2ccc(C(=N)NC)cc2)cc1.Cl.Cl | >41 | 6330 | 152000 | 38000 | 4690 | >60 | 32 | 4 | 24 | Active |  | 
3 | Cl.Cl.c1cc(C2=NCCN2)ccc1NCCCCCNc1ccc(C2=NCCN2)cc1 | >60 | 34500 | 34500 | 34500 | 254 |  | 136 | 1 | 1 |  | Active | 
4 | Cl.Cl.Cl.Cl.N=C(N)c1ccc(OCCCCCOc2ccc(C(=N)N)cc2Cl)c(Cl)c1 |  | 255 | 11200 | 431 | 1450 | >29.5 | 8 | 26 | 44 | inactive |  | 
5 | Cl.Cl.N=C(N)c1cccc(OCCCOc2cccc(C(=N)N)c2)c1 |  | 312 | 16200 | 953 | 6070 | >32.8 | 3 | 17 | 52 |  |  | >40
6 | Cl.Cl.N=C(N)c1ccc(OCCCOc2ccc(C(=N)N)cc2N)c(N)c1 |  | 440 | 68700 | 2540 |  | >40 |  | 27 | 156 |  |  | 
7 | Cl.Cl.N=C(N)c1cccc(OCCCCCOc2cccc(C(=N)N)c2)c1 |  | 283 | 18400 | 968 | 3190 | 18.5 | 6 | 19 | 65 | inactive |  | 
8 | CC(C)NC(=N)c1ccc(OCCCCCOc2ccc(C(=N)NC(C)C)cc2)cc1.Cl.Cl | >41.3 | 5560 | 150000 | 50000 | 17800 |  | 8 | 3 | 27 |  |  | 
9 | Cl.Cl.N=C(N)c1ccc(OCCCCCOc2ccc(C(=N)N)c(F)c2)cc1F |  | 531 | 6900 | 460 | 1880 |  | 4 | 15 | 13 |  |  | >33
10 | Cl.Cl.N=C(N)c1ccc(SCCCCCSc2ccc(C(=N)N)cc2)cc1 | 32.3 | 1560 | 7800 | 411 | 1270 |  | 6 | 19 | 5 |  | inactive | 
11 | Cl.Cl.N=C(N)c1ccc(OCCCCOc2ccc(C(=N)N)cc2)cc1 |  | 470 | 4700 | 224 |  | 24.8 |  | 21 | 10 | inactive |  | 
12 | CC(C)NC(=N)c1ccc(NCCCCCNc2ccc(C(=N)NC(C)C)cc2)cc1.Cl | 18 | 2500 | 125000 | 62500 | 5750 |  | 22 | 2 | 50 |  | inactive | 
13 | Cl.N=C(N)c1ccc(OCCCCCOc2ccc(C(=N)N)cc2)cc1 [PENTAMIDINE HYDROCHLORIDE] |  |  |  |  |  | >44.3 |  | 14 | 7 |  |  | >43.5
14 | Cl.Cl.N=C(N)c1ccc(OCCCCCOc2ccc(C(=N)N)cc2C(N)=O)c(C(N)=O)c1 |  | > 3730 | > 168000 | > 4420 | > 50000 | 26.5 |  | 38 | 45 | inactive |  | 
15 | Cl.Cl.N=C(N)c1ccc(OCCCOc2ccc(C(=N)N)cc2)cc1 |  | 1260 | 8800 | 1470 | 1500 | 34 | 6 | 6 | 7 | inactive |  | 
16 | Cl.Cl.N=C(Nc1ccc(OCCCCCOc2ccc(NC(=N)c3ccccc3)cc2)cc1)c1ccccc1 |  | 21 | 3100 | 15 | > 100000 | 7 | < 1 | 201 | 147 | inactive |  | 
17 | Cl.Cl.N=C(N)c1ccc(OCCCOc2ccc(C3=NCCN3)cc2)cc1 |  | 3980 | 71600 | 3980 | 2980 |  | 24 | 18 | 18 |  |  | >26.8
18 | COc1cc(C2=NCCN2)ccc1OCCCOc1ccc(C2=NCCN2)cc1OC.Cl.Cl |  | 1170 | 105000 | 1910 | 34600 | >60 | 3 | 55 | 90 |  |  | >32.8
19 | Cl.c1cc(C2=NCCN2)ccc1OCCCCCOc1ccc(C2=NCCN2)cc1 |  | > 3360 | > 178000 | > 59300 | 2770 | >39 | > 64 | 3 | 53 | inactive |  | 
20 | Cl.N=C(N)c1ccc(NCCCCCNc2ccc(C(=N)N)cc2)cc1 | >29.3 | > 950 | 950 | 158 | 502 |  | 2 | 6 | < 1 |  |  | 
21 | COc1cc(C(=N)N)ccc1OCCCOc1ccc(C(=N)N)cc1OC.Cl.Cl | >52.8 | 4960 | 114000 | 1840 | 6890 | >60 | 17 | 62 | 23 | Active |  | 
22 | CC(C)NC(=N)c1ccc(OCCCOc2ccc(C(=N)NC(C)C)cc2)cc1.Cl.Cl |  | > 2060 | > 192000 | > 7680 | 7110 |  | > 27 | 25 | 93 |  |  | >38.5
23 | Cl.Cl.N=C(N)c1cccc(OCCCCCCOc2cccc(C(=N)N)c2)c1 |  | 228 | 17100 | 1320 | 2380 | >36 | 7 | 13 | 75 |  |  | 
